Measurements taken from ChEMBL document CHEMBL1926651, “Design, synthesis, antiviral and cytostatic evaluation of novel isoxazolidine nucleotide analogues with a 1,2,3-triazole linker” (Eur J Med Chem, 2012).
The source made the active and inactive calls. The rule behind the calls is not given here.

How the values were obtained:
[1] = Cytotoxicity against CRFK cells assessed as change in cell morphology up to 100 uM; assay type: cell-based, Felis catus; conditions: cat
Procedure, shortened: (§1)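 Uninfected host-cell cultures were examined under the microscope. MCC was taken as the lowest compound concentration producing a detectable alteration of normal cell morphology, assessed at concentrations up to 100 μM.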

Human alphaherpesvirus 3 [2] = assay: Antiviral activity against thymidine kinase-deficient Varicella Zoster virus 07/1 infected in human HEL cells assessed as inhibition of viral plaque formation at 250 uM; assay type: functional, organism-based
Human alphaherpesvirus 2 = assay: Antiviral activity against Herpes simplex virus 2 G infected in human HEL cells assessed as inhibition of viral plaque formation at 250 uM; assay type: functional, organism-based; conditions: strain G
Human respirovirus 3 = assay: Antiviral activity against Parainfluenza-3 virus infected in african green monkey Vero cells assessed as inhibition of viral plaque formation at 250 uM; assay type: functional, organism-based
Procedure, shortened: (§2)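 Confluent host cell monolayers were inoculated with 100 CCID50 of virus in the presence of test compound at serial dilutions (250, 50, 10, … μM). Viral cytopathicity was scored once it reached completion in untreated virus-infected controls.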

HEL [3] = assay: Cytotoxicity against human HEL cells assessed as change in cell morphology up to 100 uM; assay type: cell-based; procedure, shortened: as §1
[4] = tested on: Vesicular stomatitis virus; assay: Antiviral activity against Vesicular stomatitis virus infected in human HEL cells assessed as inhibition of viral plaque formation at 250 uM; assay type: functional, organism-based; procedure, shortened: as §2
CCRF-CEM = assay: Cytotoxicity against human CEM cells 3 days by coulter counting; assay type: functional; conditions: 72 h
Procedure, shortened: (§3)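 Cells were suspended at 300,000–500,000 cells/mL and added 1:1 to compound dilutions. Incubation was at 37 °C, 2 days for L1210 and 3 days for CEM, HeLa and HEL. Cells were counted with a Coulter counter. CC50 is the concentration inhibiting cell proliferation by 50%.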

Feline coronavirus = assay: Antiviral activity against Feline coronavirus infected in CrFK cells assessed as inhibition of viral plaque formation at 250 uM; assay type: functional, organism-based; procedure, shortened: as §2
Coxsackievirus B4 [5] = assay: Antiviral activity against Coxsackievirus B4 infected in human HeLa cells assessed as inhibition of viral plaque formation at 250 uM; assay type: functional, organism-based; procedure, shortened: as §2
HEL [6] = assay: Cytotoxicity against human HEL cells 3 days by coulter counting; assay type: functional; conditions: 72 h; procedure, shortened: as §3
HeLa [7] = assay: Cytotoxicity against human HeLa cells 3 days by coulter counting; assay type: functional; conditions: 72 h; procedure, shortened: as §3
[8] = tested on: Vesicular stomatitis virus; assay: Antiviral activity against Vesicular stomatitis virus infected in human Hela cells assessed as inhibition of viral plaque formation at 250 uM; assay type: functional, organism-based
[9] = tested on: Human immunodeficiency virus 1; assay: Antiviral activity against Human immunodeficiency virus 1 infected in human CEM cells assessed as inhibition of virus-induced giant cell formation after 4 days by microscopic analysis; assay type: functional, organism-based; conditions: CCRF-CEM
Procedure, shortened: (§4)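 CEM cells at about 3 × 10⁵ cells/cm³ were infected with 100 CCID50/mL of HIV-1(IIIB) or HIV-2(ROD), then seeded into wells holding test compound dilutions. After 4 days at 37 °C, virus-induced giant cell formation was scored microscopically.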

[10] = tested on: Respiratory syncytial virus; assay: Antiviral activity against Respiratory syncytial virus infected in human HeLa cells assessed as inhibition of viral plaque formation at 250 uM; assay type: functional, organism-based; procedure, shortened: as §2
Human betaherpesvirus 5 [11] = assay: Antiviral activity against Human cytomegalovirus Davis infected in human HEL cells assessed as inhibition of viral plaque formation at 250 uM; assay type: functional, organism-based
Human alphaherpesvirus 1 [12] = assay: Antiviral activity against Herpes simplex virus 1 KOS infected in human HEL cells assessed as inhibition of viral plaque formation at 250 uM; assay type: functional, organism-based; procedure, shortened: as §2
HeLa [13] = assay: Cytotoxicity against human HeLa cells assessed as change in cell morphology up to 100 uM; assay type: cell-based; procedure, shortened: as §1
Human alphaherpesvirus 1 [14] = assay: Antiviral activity against thymidine kinase-deficient acv-resistant Herpes simplex virus 1 KOS infected in human HEL cells assessed as inhibition of viral plaque formation at 250 uM; assay type: functional, organism-based
Sindbis virus = assay: Antiviral activity against Sindbis virus infected in african green monkey Vero cells assessed as inhibition of viral plaque formation at 250 uM; assay type: functional, organism-based; procedure, shortened: as §2
Punta Toro virus = assay: Antiviral activity against Punta Toro virus infected in african green monkey Vero cells assessed as inhibition of viral plaque formation at 250 uM; assay type: functional, organism-based
[15] = tested on: Mammalian orthoreovirus 1; assay: Antiviral activity against Reovirus-1 infected in african green monkey Vero cells assessed as inhibition of viral plaque formation at 250 uM; assay type: functional, organism-based; procedure, shortened: as §2
[16] = tested on: Human immunodeficiency virus 2; assay: Antiviral activity against Human immunodeficiency virus 2 infected in human CEM cells assessed as inhibition of virus-induced giant cell formation after 4 days by microscopic analysis; assay type: functional, organism-based; conditions: CCRF-CEM; procedure, shortened: as §4
MDCK = assay: Cytotoxicity against MDCK cells assessed as change in cell morphology up to 100 uM; assay type: cell-based, Canis lupus familiaris; conditions: dog; procedure, shortened: as §1
Vero = assay: Cytotoxicity against african green monkey Vero cells assessed as change in cell morphology up to 100 uM; assay type: cell-based; conditions: chlorocebus sabaeus; procedure, shortened: as §1
L1210 = assay: Cytotoxicity against mouse L1210 cells 2 days by coulter counting; assay type: functional; conditions: L1210, 48 h; procedure, shortened: as §3
Coxsackievirus B4 [17] = assay: Antiviral activity against Coxsackievirus B4 infected in african green monkey Vero cells assessed as inhibition of viral plaque formation at 250 uM; assay type: functional, organism-based; procedure, shortened: as §2
Vaccinia virus = assay: Antiviral activity against Vaccinia virus infected in human HEL cells assessed as inhibition of viral plaque formation at 250 uM; assay type: functional, organism-based; conditions: Orthopoxvirus vaccinia; procedure, shortened: as §2
Felid alphaherpesvirus 1 = assay: Antiviral activity against Felid herpesvirus 1 infected in CrFK cells assessed as inhibition of viral plaque formation at 250 uM; assay type: functional, organism-based; procedure, shortened: as §2
Human betaherpesvirus 5 [18] = assay: Antiviral activity against Human cytomegalovirus AD169 infected in human HEL cells assessed as inhibition of viral plaque formation at 250 uM; assay type: functional, organism-based
Human alphaherpesvirus 3 [19] = assay: Antiviral activity against thymidine kinase-positive Varicella Zoster virus Oka infected in human HEL cells assessed as inhibition of viral plaque formation at 250 uM; assay type: functional, cell-based; conditions: strain Oka vaccine

CCOP(=O)(OCC)[C@@H]1C[C@H](n2cc(-c3cccc(F)c3)nn2)ON1C (relative stereo)
Activity [1]: Non-toxic
Activity (Human alphaherpesvirus 3 [2]): inactive
Activity (Human alphaherpesvirus 2): inactive
Activity (Human respirovirus 3): inactive
Activity (HEL [3]): Non-toxic
Activity [4]: inactive
CC50 (CCRF-CEM): > 250 µM
Activity (Feline coronavirus): inactive
Activity (Coxsackievirus B4 [5]): inactive
CC50 (HEL [6]): 43 µM
CC50 (HeLa [7]): 212 µM
Activity [8]: inactive
Activity [9]: inactive
Activity [10]: inactive
Activity (Human betaherpesvirus 5 [11]): inactive
Activity (Human alphaherpesvirus 1 [12]): inactive
Activity (HeLa [13]): Non-toxic
Activity (Human alphaherpesvirus 1 [14]): inactive
Activity (Sindbis virus): inactive
Activity (Punta Toro virus): inactive
Activity [15]: inactive
Activity [16]: inactive
Activity (MDCK): Non-toxic
Activity (Vero): Non-toxic
CC50 (L1210): 104 µM
Activity (Coxsackievirus B4 [17]): inactive
Activity (Vaccinia virus): inactive
Activity (Felid alphaherpesvirus 1): inactive
Activity (Human betaherpesvirus 5 [18]): inactive
Activity (Human alphaherpesvirus 3 [19]): inactive

CCOP(=O)(OCC)[C@@H]1C[C@H](n2cc(-c3ccc(F)cc3F)nn2)ON1C (relative stereo)
Activity [1]: Non-toxic
Activity (Human alphaherpesvirus 3 [2]): inactive
Activity (Human alphaherpesvirus 2): inactive
Activity (Human respirovirus 3): inactive
Activity (HEL [3]): Non-toxic
Activity [4]: inactive
CC50 (CCRF-CEM): ≥ 250 µM
Activity (Feline coronavirus): inactive
Activity (Coxsackievirus B4 [5]): inactive
CC50 (HEL [6]): 42 µM
CC50 (HeLa [7]): 135 µM
Activity [8]: inactive
Activity [9]: inactive
Activity [10]: inactive
Activity (Human betaherpesvirus 5 [11]): inactive
Activity (Human alphaherpesvirus 1 [12]): inactive
Activity (HeLa [13]): Non-toxic
Activity (Human alphaherpesvirus 1 [14]): inactive
Activity (Sindbis virus): inactive
Activity (Punta Toro virus): inactive
Activity [15]: inactive
Activity [16]: inactive
Activity (MDCK): Non-toxic
Activity (Vero): Non-toxic
CC50 (L1210): 124 µM
Activity (Coxsackievirus B4 [17]): inactive
Activity (Vaccinia virus): inactive
Activity (Felid alphaherpesvirus 1): inactive
Activity (Human betaherpesvirus 5 [18]): inactive
Activity (Human alphaherpesvirus 3 [19]): inactive

CCOP(=O)(OCC)[C@@H]1C[C@H](n2cc(-c3ccccn3)nn2)ON1C (relative stereo)
Activity [1]: Non-toxic
Activity (Human alphaherpesvirus 3 [2]): inactive
Activity (Human alphaherpesvirus 2): inactive
Activity (Human respirovirus 3): inactive
Activity (HEL [3]): Non-toxic
Activity [4]: inactive
CC50 (CCRF-CEM): > 250 µM
Activity (Feline coronavirus): inactive
Activity (Coxsackievirus B4 [5]): inactive
CC50 (HEL [6]): 78 µM
CC50 (HeLa [7]): > 250 µM
Activity [8]: inactive
Activity [9]: inactive
Activity [10]: inactive
Activity (Human betaherpesvirus 5 [11]): inactive
Activity (Human alphaherpesvirus 1 [12]): inactive
Activity (HeLa [13]): Non-toxic
Activity (Human alphaherpesvirus 1 [14]): inactive
Activity (Sindbis virus): inactive
Activity (Punta Toro virus): inactive
Activity [15]: inactive
Activity [16]: inactive
Activity (MDCK): Non-toxic
Activity (Vero): Non-toxic
CC50 (L1210): 206 µM
Activity (Coxsackievirus B4 [17]): inactive
Activity (Vaccinia virus): inactive
Activity (Felid alphaherpesvirus 1): inactive
Activity (Human betaherpesvirus 5 [18]): inactive
Activity (Human alphaherpesvirus 3 [19]): inactive
